High-throughput results (PubChem BioAssay)
DENV2 CPE rescue – inhibitors of DENV2 cytopathic effect, primary screen, cell-based, plate reader, single concentration. hit rate 1.7% among 350,000. AID 651640, 2012. DENV2-infected cells, cytopathic effect rescue. CPE inhibition, % at 9.99 µM; in the data active means CPE inhibition above about 20%, passing the limit was not always enough; tested in BHK-21 cells;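 further: 0% = median of neutral control wells and 100% = median of positive control wells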
ERAP1 HTS inh – human ERAP1 aminopeptidase inhibitors, primary screen, biochemical, single point, plate reader. Endoplasmic reticulum aminopeptidase 1 (Homo sapiens), Q9NZ08. recombinant ERAP1, Leu-AMC fluorescence, 60 min. inhibition, % at 10.7 µM. hit rate 0.15% among 340,000;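 active means mean replicate inhibition of at least 30%, or all replicates individually reaching that 30% level; inactive means mean below 30% and not every replicate reaching it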;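 further: 0% = neutral control wells and 100% = L-leucinethiol positive control wells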
CAL PDZ FP-1 – untagged CAL PDZ binding inhibitors, primary screen, biochemical, fluorescence polarization, HTS | hit rate 0.92% among 300,000 | AID 602252, 2012 | purified CAL PDZ, TMR-peptide fluorescence polarization, 1 h | inhibition, % at 24.9 µM | Golgi-associated PDZ and coiled-coil motif-containing protein (Homo sapiens), Q9HD26;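 active means mean inhibition of at least 30% with at least half of replicates also reaching 30%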;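 further: 0% = DMSO neutral control and 100% = excess unlabeled competitor peptide PRC23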
S100A4 MyoIIA – inhibitors of S100A4-myosin IIA peptide binding, primary screen, biochemical, fluorescence polarization, TAMRA-MyoIIA peptide; inhibition, % at 10.7 µM; hit rate 0.14% among 360,000; AID 652163, 2013;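 active means mean inhibition of at least 70% across replicates, with every replicate also reaching that level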
Target sequence (P26447 whole entry, looked up): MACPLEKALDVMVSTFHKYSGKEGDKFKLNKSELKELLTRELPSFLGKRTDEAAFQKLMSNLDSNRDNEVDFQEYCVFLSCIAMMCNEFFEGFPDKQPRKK
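Test system: S100A4 monomer protein. Medium: HEPES buffer with Ca2+, pH 7.2. Reagent: fluorescent myosin IIA peptide, 5 nM. Compound dosing: single-point compound testing. Timing: 5 min between mix addition and reading. Benchmarks: DMSO neutral and TFP positive wells.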
SIRT5 block – SIRT5 desuccinylase inhibitors, primary screen, biochemical, fluorescence imaging, single point, set 5. Purified SirT5, succinyl-peptide AMC, trypsin-coupled fluorescence. inhibition, % at 15 µM. NAD-dependent protein deacylase sirtuin-5, mitochondrial (Homo sapiens), Q9NXA8. AID 652115, 2013. hit rate 1.1% among 330,000; in the data active means inhibition above about 15%
Target sequence (Q9NXA8 whole entry, looked up): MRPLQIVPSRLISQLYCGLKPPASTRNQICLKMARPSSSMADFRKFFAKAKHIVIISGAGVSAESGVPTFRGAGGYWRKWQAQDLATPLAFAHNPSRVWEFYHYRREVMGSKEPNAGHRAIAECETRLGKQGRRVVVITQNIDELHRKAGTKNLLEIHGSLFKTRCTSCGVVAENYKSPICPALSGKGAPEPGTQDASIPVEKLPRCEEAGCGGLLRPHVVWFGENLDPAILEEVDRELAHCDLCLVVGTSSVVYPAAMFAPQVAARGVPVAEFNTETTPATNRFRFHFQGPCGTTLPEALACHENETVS
CAL PDZ FP-2 – CAL PDZ peptide-binding inhibitors, primary screen, biochemical, fluorescence polarization, Cer-tagged CAL PDZ, HTS. Golgi-associated PDZ and coiled-coil motif-containing protein (Homo sapiens), Q9HD26. purified CAL PDZ, TMR-peptide fluorescence polarization, 1 h. inhibition, % at 20 µM. hit rate 0.02% among 330,000. AID 504414, 2011;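 active means highest replicate inhibition of at least 40%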;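 further: plate controls were DMSO neutral control wells for no effect and unlabeled competitor peptide control wells for full effect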
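material = purified tagged CAL PDZ domain construct (CerCALP) | buffer or medium = sodium phosphate/NaCl buffer pH 7.4 with TCEP, IgG, Thesit | reagent = TMR-labelled reporter peptide T*-PRC34 bound in PDZ groove | incubation = 1 h room-temperature incubation prior to read | measured by = fluorescence polarization (mP) | evaluation = percent inhibition from loss of millipolarization | control set = unlabelled peptide and DMSO controls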
Starred values were filed as active, the others as inactive; ? = inconclusive; · = not tested or not shown; ! = a repeat was not active. Compounds with a hit are over-represented: about 2.9% of the library has one in this group of screens.

SMILES | DENV2 CPE rescue | ERAP1 HTS inh | CAL PDZ FP-1 | S100A4 MyoIIA | SIRT5 block | CAL PDZ FP-2
Cc1ccc(S(=O)(=O)N(C)C[C@@H]2Oc3ccc(NC(=O)CCC(F)(F)F)cc3C(=O)N([C@H](C)CO)C[C@@H]2C)cc1 | 47* | 1 | · | 3 | 12 | ·
CC=Cc1ccc2n(c1=O)C[C@@H]1[C@@H](CO)[C@H](C(=O)N[C@H](C)c3ccccc3)[C@H]2N1Cc1cccnc1 (mixture of isomers) | 0 | -1 | · | 12 | 6 | ·
CC(C)NC(=O)N(C)C[C@H]1Oc2ccc(NC(=O)Cc3ccccc3)cc2C(=O)N([C@@H](C)CO)C[C@H]1C | -10 | 3 | · | -1 | -1 | ·
CC=Cc1ccc2n(c1=O)C[C@H]1[C@H](CO)[C@@H](C(=O)NCCC)[C@@H]2N1C(=O)c1ccccc1 (mixture of isomers) | 18 | -1 | · | 0 | -10 | ·
C[C@@H]1CN([C@@H](C)CO)S(=O)(=O)c2ccc(C3=CCCC3)cc2O[C@@H]1CN(C)Cc1cccnc1 | 8 | 1 | · | 0 | 3 | ·
OC[C@@H]1[C@@H](c2ccc(-c3cccnc3)cc2)[C@H]2CN(CC3CCOCC3)CCCCN12 | -8 | -1 | · | 7 | -3 | ·
Cc1ccc(-n2c(Cc3ccccc3)n[nH]c2=S)c(C)c1 | 0 | 6 | -1 | 5 | 3 | -2
O=C(Nc1ccc(F)cc1)c1ccccc1NC(=O)C1CCCCC1C(=O)O (stereo unspecified) | 2 | -6 | 8 | -6 | -1 | 0
CCCNC(=O)[C@@H]1[C@@H](CO)[C@@H]2Cn3c(ccc(-c4ccccc4)c3=O)[C@@H]2N1C(=O)c1ccccc1F | -6 | 0 | · | 4 | -17 | ·
CCC(=O)Nc1ccc2c(c1)C(=O)N(C)C[C@H](OC)[C@H](C)CN(Cc1cccnc1)[C@H](C)CO2 | 3 | · | · | · | -4 | ·
C[C@@H]1CN([C@@H](C)CO)C(=O)Cc2cc(N(C)C)ccc2O[C@@H]1CN(C)C(=O)Nc1ccc2c(c1)OCO2 | 7 | 0 | · | -6 | 0 | ·
CCCNC(=O)N(C)C[C@@H]1Oc2cc(C#CCC(C)C)ccc2S(=O)(=O)N([C@H](C)CO)C[C@H]1C | 1 | 0 | · | 10 | 5 | ·
O=C(C1=C[C@H](c2ccc3c(c2)OCO3)C[C@H](OCc2ccc(CO)cc2)O1)N1CCN(Cc2ccc3c(c2)OCO3)CC1 | 59*! | -2 | -1 | 0 | 4 | 0
O=C(COc1ccc(F)cc1)Nc1ccc2c(c1)OCCO2 | 102* | 0 | 0 | -5 | 3 | -3
OC(CNCc1ccccc1)COc1ccccc1 (stereo unspecified) | -1 | 1 | -1 | -24 | 24* | 0
COc1ccc(S(=O)(=O)N(C)C[C@@H]2Oc3c(NC(=O)CCCCCC(=O)Nc4ccccc4N)cccc3C(=O)N([C@H](C)CO)C[C@H]2C)cc1 | 32* | -2 | · | 56 | 2 | ·
O=C(c1ccc2c(c1)OCO2)N1CC2(C1)[C@H](c1ccccc1)[C@@H](CO)N2C(=O)C1CCC1 | 44* | 1 | · | -3 | 7 | ·
C/C=C/c1cnc2c(c1)C(=O)N([C@H](C)CO)C[C@H](C)[C@@H](CN(C)C(=O)C1CCOCC1)O2 | -6 | 0 | · | 2 | -1 | ·
C/C=C/c1ccc([C@H]2[C@@H](CO)N(C(=O)CC)[C@@H]2CN(C)C(=O)NC(C)C)cc1 | ? | 2 | · | 0 | 18* | ·
C[C@@H]1CN([C@H](C)CO)C(=O)c2cc(NS(=O)(=O)c3ccc(Cl)cc3)ccc2O[C@@H]1CN(C)Cc1ccccc1 | 42* | 0 | · | -11 | 7 | ·
CC1CCCCC12NC(=O)N(CC(=O)Nc1ccc(N3CCOCC3)cc1)C2=O (stereo unspecified) | ? | 0 | 3 | 0 | 16* | 0
CC(=O)N1CC[C@@H]2[C@H](CO)Nc3ccc(C#Cc4cccnc4)cc3[C@@H]21 | 5 | 3 | · | -1 | 18* | ·
